Measurements: ChEMBL document CHEMBL4680236, “Design, synthesis and structure-activity relationships of novel 15-membered macrolides: Quinolone/quinoline-containing sidechains tethered to the C-6 position of azithromycin acylides” (Eur J Med Chem, 2020)
Converted amounts (≈) assume the structure as drawn.

Tests used:
Streptococcus pneumoniae [1] = assay: Ratio of MBC to MIC against Erythromycin-susceptible Streptococcus pneumoniae ATCC 49619; type: functional
Staphylococcus aureus [2] = assay: Antibacterial activity against MLSB/methicillin/ciprofloxacin-resistant Staphylococcus aureus PU32 harboring ermA gene assessed as reduction in microbial growth; type: functional
Haemophilus influenzae [3] = assay: Bactericidal activity against azithromycin-susceptible Haemophilus influenzae ATCC 49247; type: functional
Procedure, shortened: (§1)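 Bacteria were exposed to 1- to 8-fold MIC of the sample, then transferred to fresh medium without antibacterial. After further incubation, colonies were counted. MBC was taken as the lowest concentration giving a >3 log10 reduction in colony number.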

Haemophilus influenzae [4] = assay: Antibacterial activity against azithromycin-susceptible Haemophilus influenzae ATCC 49247 assessed as reduction in microbial growth; type: functional
Streptococcus pneumoniae [5] = assay: Bactericidal activity against Erythromycin-susceptible Streptococcus pneumoniae ATCC 49619; type: functional; procedure, shortened: as §1
Streptococcus pneumoniae [6] = assay: Ratio of MBC to MIC against MLSB-resistant Streptococcus pneumoniae 07P390 harboring ermB; type: functional
Streptococcus pneumoniae [7] = assay: Antibacterial activity against penicillin-susceptible Streptococcus pneumoniae PU09 harboring mef gene assessed as reduction in microbial growth; type: functional
Streptococcus pyogenes [8] = assay: Antibacterial activity against MLSB-resistant Streptococcus pyogenes 12-206 harboring ermA gene assessed as reduction in microbial growth; type: functional
Staphylococcus aureus [9] = assay: Ratio of MBC to MIC against MLSB/methicillin/ciprofloxacin-resistant Staphylococcus aureus PU32 harboring ermA gene; type: functional
Streptococcus pyogenes [10] = assay: Ratio of MBC to MIC against MLSB-resistant Streptococcus pyogenes 12-206 harboring ermA gene; type: functional
Staphylococcus aureus [11] = assay: Bactericidal activity against MLSB/methicillin-resistant Staphylococcus aureus 15B196; type: functional
Procedure, shortened: (§2)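 Bacteria were exposed to 1- to 8-fold their MIC of test sample, then transferred to fresh culture medium without antibacterial compound and incubated for the required time. Colonies were then counted. MBC is the lowest concentration giving a reduction in colony number of >3 Log₁₀.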

Streptococcus pneumoniae [12] = assay: Antibacterial activity against MLSB-resistant Streptococcus pneumoniae 07P390 harboring ermB gene assessed as reduction in microbial growth; type: functional
Staphylococcus aureus [13] = assay: Ratio of MBC to MIC against MLSB/methicillin-resistant Staphylococcus aureus 15B196; type: functional
Streptococcus pneumoniae [14] = assay: Ratio of MBC to MIC against penicillin-susceptible Streptococcus pneumoniae PU09; type: functional
Staphylococcus aureus [15] = assay: Bactericidal activity against MLSB/methicillin/ciprofloxacin-resistant Staphylococcus aureus PU32 harboring ermA gene; type: functional; procedure, shortened: as §2
Streptococcus pneumoniae [16] = assay: Bactericidal activity against MLSB-resistant Streptococcus pneumoniae 07P390 harboring ermB gene assessed as reduction in microbial growth; type: functional; procedure, shortened: as §2
Streptococcus pneumoniae [17] = assay: Bactericidal activity against penicillin-susceptible Streptococcus pneumoniae PU09 harboring mef gene; type: functional; procedure, shortened: as §2
Staphylococcus aureus [18] = assay: Antibacterial activity against MLSB/methicillin-resistant Staphylococcus aureus 15B196 assessed as reduction in microbial growth; type: functional
Streptococcus pneumoniae [19] = assay: Antibacterial activity against Erythromycin-susceptible Streptococcus pneumoniae ATCC 49619 assessed as reduction in microbial growth; type: functional
Streptococcus pyogenes [20] = assay: Bactericidal activity against MLSB-resistant Streptococcus pyogenes 12-206 harboring ermA gene; type: functional; procedure, shortened: as §2
[21] = tested on: Staphylococcus epidermidis; assay: Antibacterial activity against methicillin-resistant Staphylococcus epidermidis 16-5 assessed as reduction in microbial growth; type: functional
Staphylococcus aureus [22] = assay: Antibacterial activity against methicillin-susceptible Staphylococcus aureus ATCC 29213 assessed as reduction in microbial growth; type: functional
Enterobacter cloacae = assay: Antibacterial activity against Enterobacter cloacae ATCC 43560 assessed as reduction in microbial growth; type: functional
Staphylococcus aureus [23] = assay: Antibacterial activity against methicillin-resisitant Staphylococcus aureus 16-30 assessed as reduction in microbial growth; type: functional
Enterococcus faecium = assay: Antibacterial activity against vancomycin-resistant Enterococcus faecium ATCC 700221 assessed as reduction in microbial growth
Acinetobacter baumannii = assay: Antibacterial activity against Acinetobacter baumannii ATCC 19606 assessed as reduction in microbial growth; type: functional; details: ATCC 19606 = CIP 70.34 = JCM 6841
Klebsiella aerogenes = assay: Antibacterial activity against Enterobacter aerogenes ATCC 13048 assessed as reduction in microbial growth; type: functional
Enterococcus faecalis = assay: Antibacterial activity against vancomycin-susceptible Enterococcus faecalis ATCC 29212 assessed as reduction in microbial growth; type: functional
Klebsiella pneumoniae [24] = assay: Antibacterial activity against NDM-1 producing Klebsiella pneumoniae ATCC BAA-2146 assessed as reduction in microbial growth; type: functional
Shigella = assay: Antibacterial activity against Shigella ATCC 12022 assessed as reduction in microbial growth; type: functional
Escherichia coli [25] = assay: Antibacterial activity against NDM-1 producing Escherichia coli […] assessed as reduction in microbial growth; type: functional
[26] = tested on: Staphylococcus epidermidis; assay: Antibacterial activity against methicillin-susceptible Staphylococcus epidermidis ATCC 12228 assessed as reduction in microbial growth; type: functional
Escherichia coli [27] = assay: Antibacterial activity against Escherichia coli BW25113 depletion of toIC efflux gene assessed as reduction in microbial growth; type: functional
Staphylococcus aureus [28] = assay: Antibacterial activity against MLSB/methicillin/ciprofloxacin-resistant Staphylococcus aureus PU32 harboring ermA gene assessed as reduction in microbial growth relative to ciprofloxacin; type: functional
Haemophilus influenzae [29] = assay: Antibacterial activity against azithromycin-susceptible Haemophilus influenzae ATCC 49247 assessed as reduction in microbial growth relative to ciprofloxacin; type: functional
Escherichia coli [30] = assay: Antibacterial activity against Escherichia coli JW5503-KanS depletion of toIC efflux gene assessed as reduction in microbial growth; type: functional
Escherichia coli [31] = assay: Antibacterial activity against Escherichia coli JW5503-1 depletion of toIC efflux gene assessed as reduction in microbial growth; type: functional
Haemophilus influenzae [32] = assay: Ratio of MBC to MIC against azithromycin-susceptible Haemophilus influenzae ATCC 49247; type: functional
Staphylococcus aureus [33] = assay: Antibacterial activity against MLSB/methicillin-resistant Staphylococcus aureus 15B196 assessed as reduction in microbial growth relative to ciprofloxacin; type: functional
Klebsiella pneumoniae [34] = assay: Antibacterial activity against ESBL producing Klebsiella pneumoniae 16-14 assessed as reduction in microbial growth; type: functional
Escherichia coli [35] = assay: Antibacterial activity against ESBL negative Escherichia coli 16-7 assessed as reduction in microbial growth; type: functional
Escherichia coli [36] = assay: Antibacterial activity against ESBL positive Escherichia coli 16-1 assessed as reduction in microbial growth; type: functional
Pseudomonas aeruginosa = assay: Antibacterial activity against Pseudomonas aeruginosa ATCC 27853 assessed as reduction in microbial growth; type: functional

| Compound | Ratio (Streptococcus pneumoniae [1]) | MIC (Staphylococcus aureus [2]) [µg/mL] | MBC (Haemophilus influenzae [3]) [µg/mL] | MIC (Haemophilus influenzae [4]) [µg/mL] | MBC (Streptococcus pneumoniae [5]) [µg/mL] | Ratio (Streptococcus pneumoniae [6]) | MIC (Streptococcus pneumoniae [7]) [µg/mL] | Ratio (Staphylococcus aureus [9]) | MBC (Staphylococcus aureus [11]) [µg/mL] | MIC (Streptococcus pneumoniae [12]) [µg/mL] | Ratio (Streptococcus pneumoniae [14]) | MBC (Staphylococcus aureus [15]) [µg/mL] | MBC (Streptococcus pneumoniae [16]) [µg/mL] | MBC (Streptococcus pneumoniae [17]) [µg/mL] | MIC (Staphylococcus aureus [18]) [µg/mL] | MIC (Streptococcus pneumoniae [19]) [µg/mL] | MIC [21] [µg/mL] | MIC (Staphylococcus aureus [22]) [µg/mL] | MIC (Enterobacter cloacae) [µg/mL] | MIC (Staphylococcus aureus [23]) [µg/mL] | also measured |
| --- | --- | --- | --- | --- | --- | --- | --- | --- | --- | --- | --- | --- | --- | --- | --- | --- | --- | --- | --- | --- | --- |
| CC[C@H]1OC(=O)[C@H](C)[C@@H](OC(=O)Cc2ccccn2)[C@H](C)[C@@H](O[C@@H]2O[C@H](C)C[C@H](N(C)C)[C@H]2O)[C@](C)(OC(=O)CCN2CCN(c3cc4c(cc3F)c(=O)c(C(N)=O)cn4C3CC3)CC2)C[C@@H](C)CN(C)[C@H](C)[C@H]2OC(=O)O[C@@]21C | 2 | 32 | > 256 | 256 | 8 (≈ 7.14 µM) | 1 | 8 | >8 | > 256 | 32 | 2 | > 256 | 32 | 16 (≈ 14.3 µM) | 32 | 4 | – | – | – | – | MIC (Streptococcus pyogenes [8]): 16 µg/mL; Ratio (Streptococcus pyogenes [10]): 1; Ratio (Staphylococcus aureus [13]): >8; MBC (Streptococcus pyogenes [20]): 16 µg/mL (≈ 14.3 µM) |
| C[C@H]1COc2c(N3CCN(C)CC3)c(F)cc3c(=O)c(C(=O)O)cn1c23.C[C@H]1COc2c(N3CCN(C)CC3)c(F)cc3c(=O)c(C(=O)O)cn1c23.O [LEVOFLOXACIN] | – | – | – | – | – | – | – | – | – | – | – | – | – | – | – | – | 8 | 0.12 | < 0.03 | 32 | MIC (Enterococcus faecium): 32 µg/mL; MIC (Acinetobacter baumannii): 0.25 µg/mL; MIC (Klebsiella aerogenes): 0.06 µg/mL; MIC (Enterococcus faecalis): 0.5 µg/mL; MIC (Klebsiella pneumoniae [24]): > 128 µg/mL; MIC (Shigella): < 0.03 µg/mL; MIC (Escherichia coli [25]): 16 µg/mL; MIC [26]: 0.12 µg/mL |
| CC[C@H]1OC(=O)[C@H](C)[C@@H](O[C@H]2C[C@@](C)(OC)[C@@H](O)[C@H](C)O2)[C@H](C)[C@@H](O[C@@H]2O[C@H](C)C[C@H](N(C)C)[C@H]2O)[C@](C)(O)C[C@@H](C)CN(C)[C@H](C)[C@@H](O)[C@]1(C)O [AZITHROMYCIN] | 4 | 32 | 8 (≈ 10.7 µM) | 2 | 0.25 (≈ 0.334 µM) | – | 8 | 1 | > 256 | 256 | 2 | 32 (≈ 42.7 µM) | > 257 | 16 (≈ 21.4 µM) | > 256 | 0.062 | – | – | – | – | MIC (Escherichia coli [27]): > 16 µg/mL; fold change (FC) (Staphylococcus aureus [28]): 0.22; fold change (FC) (Haemophilus influenzae [29]): 22; MIC (Escherichia coli [30]): 2 µg/mL; MIC (Escherichia coli [31]): 4 µg/mL; Ratio (Haemophilus influenzae [32]): 4; fold change (FC) (Staphylococcus aureus [33]): >226 |
| CC[C@H]1OC(=O)[C@H](C)[C@@H](OC(=O)Cc2ccccn2)[C@H](C)[C@@H](O[C@@H]2O[C@H](C)C[C@H](N(C)C)[C@H]2O)[C@](C)(OC(=O)CCNCCCNc2cc3c(=O)c(C(=O)O)cn(C4CC4)c3cc2Cl)C[C@@H](C)CN(C)[C@H](C)[C@@H](O)[C@]1(C)O | 1 | 8 | 64 (≈ 58.2 µM) | 16 | 0.125 (≈ 0.114 µM) | >8 | 1 | >8 | – | 1 | 1 | > 64 | > 8 | 1 (≈ 0.909 µM) | > 256 | 0.125 | > 64 | 8 | 64 | > 64 | MIC (Klebsiella pneumoniae [34]): 64 µg/mL; MIC (Enterococcus faecium): > 64 µg/mL; MIC (Acinetobacter baumannii): > 64 µg/mL; MIC (Escherichia coli [35]): 64 µg/mL; MIC (Escherichia coli [36]): 32 µg/mL; MIC (Klebsiella aerogenes): 64 µg/mL; MIC (Enterococcus faecalis): 8 µg/mL; Ratio (Haemophilus influenzae [32]): 4; MIC (Klebsiella pneumoniae [24]): > 64 µg/mL; MIC (Shigella): 16 µg/mL; MIC (Escherichia coli [25]): 64 µg/mL; MIC (Pseudomonas aeruginosa): > 64 µg/mL; MIC [26]: 4 µg/mL |
| CC[C@H]1OC(=O)[C@H](C)[C@@H](OC(=O)Cc2ccccn2)[C@H](C)[C@@H](O[C@@H]2O[C@H](C)C[C@H](N(C)C)[C@H]2O)[C@](C)(OC(=O)CCNCCC#Cc2cnc3ccccc3c2)C[C@@H](C)CN(C)[C@H](C)[C@@H](O)[C@]1(C)O | 2 | 1 | 4 (≈ 4.17 µM) | 2 | 0.125 (≈ 0.13 µM) | >8 | 1 | >8 | > 256 | 0.5 | 1 | > 8 | > 4 | 1 (≈ 1.04 µM) | 128 | 0.062 | > 64 | 1 | 32 | > 64 | MIC (Klebsiella pneumoniae [34]): 16 µg/mL; MIC (Enterococcus faecium): > 64 µg/mL; fold change (FC) (Staphylococcus aureus [28]): 0.0054; MIC (Acinetobacter baumannii): > 64 µg/mL; MIC (Escherichia coli [35]): 8 µg/mL; fold change (FC) (Haemophilus influenzae [29]): 172; MIC (Escherichia coli [36]): 8 µg/mL; MIC (Klebsiella aerogenes): 32 µg/mL; MIC (Enterococcus faecalis): 1 µg/mL; Ratio (Haemophilus influenzae [32]): 2; MIC (Klebsiella pneumoniae [24]): 32 µg/mL; MIC (Shigella): 8 µg/mL; fold change (FC) (Staphylococcus aureus [33]): 88; MIC (Escherichia coli [25]): 8 µg/mL; MIC (Pseudomonas aeruginosa): > 64 µg/mL; MIC [26]: 0.25 µg/mL |
| O=C(O)c1cn(C2CC2)c2cc(N3CCNCC3)c(F)cc2c1=O [CIPROFLOXACIN] | – | 256 | 0.008 (≈ 0.0241 µM) | – | – | – | 2 | – | 0.5 (≈ 1.51 µM) | 2 | – | > 256 | – | – | 0.5 | 2 | – | – | – | – | MIC (Escherichia coli [30]): ≤ 0.064 µg/mL; MIC (Escherichia coli [31]): ≤ 0.064 µg/mL; MIC (Streptococcus pyogenes [8]): 0.5 µg/mL |
